Active and inactive are the calls of the source.
Experiments:
Format in all cases: functional, cell-based
[1] = Cardioprotective activity against hypoxia-induced oxidative stress in rat H9c2 cells assessed as reduction in MDA levels at 1 uM preincubated for 8 hrs followed by H2O2 addition for 2 hrs in presence of leonurine by spectrophotometry
Method in brief: (§1)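 H9c2 cells were pretreated with compound for 8 h, then given H2O2 (40 mM) in medium for 2 h. Measured read-outs were LDH leakage into the culture supernatant, MDA level, and SOD and catalase activities. Values are mean ± SEM of more than three independent experiments, versus model and control groups.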

[2] = Cardioprotective activity against hypoxia-induced oxidative stress mediated inflammation in rat H9c2 cells assessed as suppression of IL-6 in supernatant at 1 uM preincubated for 8 hrs followed by H2O2 addition for 2 hrs in presence of leonurine by ELISA
Method in brief: (§2)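 TNF-α, IL-6 and IL-1β in the culture supernatant were quantified with ELISA kits. H9c2 cells were pretreated with compound for 8 h, then given 2 h H2O2 (40 mM). Values are mean ± SEM of more than three independent experiments, versus the H2O2 model group.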

[3] = Cardioprotective activity against hypoxia-induced oxidative stress in rat H9c2 cells assessed as antioxidant activity by measuring increase in SOD activity at 1 uM preincubated for 8 hrs followed by H2O2 addition for 2 hrs by spectrophotometry; method in brief: as §1
[4] = Cardioprotective activity against hypoxia-induced oxidative stress mediated inflammation in rat H9c2 cells assessed as suppression of TNF-alpha in supernatant at 1 uM preincubated for 8 hrs followed by H2O2 addition for 2 hrs by ELISA; method in brief: as §2
[5] = Cardioprotective activity against hypoxia-induced oxidative stress in rat H9c2 cells assessed as antioxidant activity by measuring reduction in MDA levels at 1 uM preincubated for 8 hrs followed by H2O2 addition for 2 hrs by spectrophotometry; method in brief: as §1
[6] = Cardioprotective activity against hypoxia-induced oxidative stress mediated inflammation in rat H9c2 cells assessed as suppression of IL-6 in supernatant at 1 uM preincubated for 8 hrs followed by H2O2 addition for 2 hrs by ELISA; method in brief: as §2
[7] = Cardioprotective activity against hypoxia-induced oxidative stress mediated inflammation in rat H9c2 cells assessed as suppression of IL-1beta in supernatant at 1 uM preincubated for 8 hrs followed by H2O2 addition for 2 hrs by ELISA; method in brief: as §2
[8] = Cardioprotective activity against hypoxia-induced oxidative stress mediated inflammation in rat H9c2 cells assessed as suppression of TNF-alpha in supernatant at 1 uM preincubated for 8 hrs followed by H2O2 addition for 2 hrs in presence of leonurine by ELISA; method in brief: as §2
[9] = Cardioprotective activity against hypoxia-induced oxidative stress in rat H9c2 cells assessed as antioxidant activity by measuring increase in SOD activity at 1 uM preincubated for 8 hrs followed by H2O2 addition for 2 hrs in presence of leonurine by spectrophotometry; method in brief: as §1
[10] = Cardioprotective activity against hypoxia-induced oxidative stress in rat H9c2 cells assessed as antioxidant activity by measuring increase in catalase activity at 1 uM preincubated for 8 hrs followed by H2O2 addition for 2 hrs by spectrophotometry; method in brief: as §1
[11] = Cardioprotective activity against hypoxia-induced oxidative stress mediated inflammation in rat H9c2 cells assessed as suppression of IL-1beta in supernatant at 1 uM preincubated for 8 hrs followed by H2O2 addition for 2 hrs in presence of leonurine by ELISA; method in brief: as §2
[12] = test system: H9c2; assay: Cardioprotective activity against hypoxia-induced cytotoxicity in rat H9c2 cells assessed as increase in cell viability at 1 uM preincubated for 8 hrs followed by H2O2 addition for 2 hrs by MTT assay
Method in brief: (§3)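 H9c2 cells were pretreated with compound for 8 h, then exposed to H2O2 (40 mM) in culture medium for 2 h. Viability was read by MTT at 0.1, 1, 10 and 100 μM, relative to untreated control and H2O2-only model groups. Values are mean ± SEM of more than three independent experiments.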

[13] = test system: H9c2; assay: Increase in No level in rat H9c2 cells at 0.1 uM preincubated for 8 hrs followed by H2O2 addition for 2 hrs by ELISA
Method in brief: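 NO concentration was measured in the culture supernatant of H9c2 cells. Cells were pretreated with compound for 8 h before 2 h H2O2 (40 mM) exposure. Values are mean ± SEM of more than three independent experiments, versus the model group.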

[14] = Cardioprotective activity against hypoxia-induced oxidative stress mediated inflammation in rat H9c2 cells assessed as suppression of TNF-alpha in supernatant at 0.1 uM preincubated for 8 hrs followed by H2O2 addition for 2 hrs by ELISA; method in brief: as §2
[15] = test system: H9c2; assay: Cardioprotective activity against hypoxia-induced cytotoxicity in rat H9c2 cells assessed as increase in cell viability at 0.1 uM preincubated for 8 hrs followed by H2O2 addition for 2 hrs by MTT assay; method in brief: as §3
[16] = Cardioprotective activity against hypoxia-induced oxidative stress in rat H9c2 cells assessed as antioxidant activity by measuring increase in SOD activity at 0.1 uM preincubated for 8 hrs followed by H2O2 addition for 2 hrs by spectrophotometry; method in brief: as §1
[17] = Cardioprotective activity against hypoxia-induced oxidative stress mediated inflammation in rat H9c2 cells assessed as suppression of IL-1beta in supernatant at 0.1 uM preincubated for 8 hrs followed by H2O2 addition for 2 hrs by ELISA; method in brief: as §2
[18] = Cardioprotective activity against hypoxia-induced oxidative stress in rat H9c2 cells assessed as antioxidant activity by measuring reduction in LDH leakage in supernatant at 0.1 uM preincubated for 8 hrs followed by H2O2 addition for 2 hrs by spectrophotometry; method in brief: as §1
[19] = Cardioprotective activity against hypoxia-induced oxidative stress mediated inflammation in rat H9c2 cells assessed as suppression of IL-6 in supernatant at 0.1 uM preincubated for 8 hrs followed by H2O2 addition for 2 hrs by ELISA; method in brief: as §2
[20] = Cardioprotective activity against hypoxia-induced apoptosis in rat H9c2 cells assessed as increase in Bcl-2 expression at 0.1 uM preincubated for 8 hrs followed by H2O2 addition for 2 hrs by Western blotting analysis
Method in brief: (§4)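 Bax and Bcl-2 protein expression was measured in H9c2 cells pretreated with compound for 8 h, then injured with H2O2 (40 mM) for 2 h. Levels were compared with control and H2O2 model groups. Values are mean ± SEM of more than three independent experiments.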

[21] = Cardioprotective activity against hypoxia-induced apoptosis in rat H9c2 cells assessed as reduction in Bax expression at 0.1 uM preincubated for 8 hrs followed by H2O2 addition for 2 hrs by Western blotting analysis; method in brief: as §4
[22] = Cardioprotective activity against hypoxia-induced oxidative stress in rat H9c2 cells assessed as antioxidant activity by measuring reduction in MDA levels at 0.1 uM preincubated for 8 hrs followed by H2O2 addition for 2 hrs by spectrophotometry; method in brief: as §1
[23] = Cardioprotective activity against hypoxia-induced oxidative stress in rat H9c2 cells assessed as antioxidant activity by measuring increase in catalase activity at 0.1 uM preincubated for 8 hrs followed by H2O2 addition for 2 hrs by spectrophotometry; method in brief: as §1
[24] = Cardioprotective activity against hypoxia-induced apoptosis in rat H9c2 cells assessed as reduction in total apoptotic cells at 0.1 uM preincubated for 8 hrs followed by H2O2 addition for 2 hrs by Annexin-V FITC/propidium iodide staining based flow cytometry
Method in brief: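 After 8 h compound pretreatment, H9c2 cells got a 2 h H2O2 (40 mM) insult. They were stained with Annexin V-FITC/PI and analysed by flow cytometry, counting total apoptotic cells including necrotic cells. Values are mean ± SEM of more than three independent experiments, versus model and control groups.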

[25] = Cardioprotective activity against hypoxia-induced oxidative stress mediated inflammation in rat H9c2 cells assessed as suppression of IL-6 in supernatant at 1 uM preincubated for 8 hrs followed by H2O2 addition for 2 hrs in presence of aspirin by ELISA; method in brief: as §2
[26] = Cardioprotective activity against hypoxia-induced oxidative stress mediated inflammation in rat H9c2 cells assessed as suppression of TNF-alpha in supernatant at 1 uM preincubated for 8 hrs followed by H2O2 addition for 2 hrs in presence of aspirin by ELISA; method in brief: as §2
[27] = Cardioprotective activity against hypoxia-induced oxidative stress mediated inflammation in rat H9c2 cells assessed as suppression of IL-1beta in supernatant at 1 uM preincubated for 8 hrs followed by H2O2 addition for 2 hrs in presence of aspirin by ELISA; method in brief: as §2
[28] = Cardioprotective activity against hypoxia-induced oxidative stress in rat H9c2 cells assessed as reduction in MDA levels at 1 uM preincubated for 8 hrs followed by H2O2 addition for 2 hrs in presence of aspirin by spectrophotometry; method in brief: as §1
[29] = Cardioprotective activity against hypoxia-induced oxidative stress in rat H9c2 cells assessed as antioxidant activity by measuring increase in SOD activity at 1 uM preincubated for 8 hrs followed by H2O2 addition for 2 hrs in presence of aspirin by spectrophotometry; method in brief: as §1
[30] = test system: H9c2; assay: Cardioprotective activity against hypoxia-induced cytotoxicity in rat H9c2 cells assessed as increase in cell viability at 0.1 to 100 uM preincubated for 8 hrs followed by H2O2 addition for 2 hrs by MTT assay; method in brief: as §3

Measured: Activity

CC(=O)Oc1ccccc1C(=O)O
active: [1] | [2] | [3] | [4] | [5] | [6] | [7] | [8] | [9] | [10] | [11] | [12]

COc1cc(C(=O)OCCCCNC(=N)N)cc(OC)c1OC(=O)CCNC(=O)c1ccccc1OC(C)=O
active: [13] | [14] | [15] | [16] | [17] | [18] | [19] | [20] | [21] | [22] | [23] | [24]

COc1cc(C(=O)OCCCCNC(=N)N)cc(OC)c1O
active: [25] | [26] | [27] | [3] | [4] | [5] | [6] | [28] | [7] | [10] | [12] | [29]

COc1cc(C(=O)OCCCCNC(=N)N)cc(OC)c1OC(=O)CCNC(=O)c1ccccc1O
active: [30]
